Rows were chosen to be rich in hits. Some 3.6% of all compounds tested hit in one or more screens of this group.
PERK inhibitor: blocks human PERK kinase. CHO PERK-DD fusion, SEAP luminescence translation reporter. hit rate 0.17% among 220,000. inhibition, % at 5.6 µM;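 active = inhibition above the mean inhibition of all tested compounds plus 3 SD, set separately per screening campaign, cut at about 2.9% in these data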;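 note: PERK kinase domain activated by AP20187 dimerizer at 100 nM; 0% = DMSO with dimerizer and 100% = rapamycin at 8.4 µM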
HSF1 inhib: HSF1 inhibition | NIH3T3-HGL HSE-luciferase, MG132-induced, luminescence 8 h; hits give low values | activity change, negative = inhibition, % at 7.5 µM (by protocol) | hit rate 0.77% among 300,000 | AID 2098;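 active = more than half of replicate wells show activity change below -50%, luminescence cut by over half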;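 note: luciferase reports HSF-1 transcriptional activity via heat shock element; 0% = median of DMSO wells and -100% = zero luminescence signal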
Hsp70 act: switches on Hsp70 transcription | HeLa Hsp70 promoter luciferase reporter, luminescence; scaled: vehicle 0, proteasome-inhibitor control 100% | activation, % at 10 µM | hit rate 0.04% among 200,000 | AID 1203;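 active = activation above the mean across all tested compounds plus 3 SD, cutoff set per campaign, cut at about 5.5% in these data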;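 note: 100% = MG132 at 30 µM as the positive control and 0% = DMSO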
STAT3 act: activators of IL-6 induced STAT3 signaling; U3A cells, IL-6 STAT3-luciferase reporter, luminescence; 100% = signal with IL-6 EC80 alone; activation (% of control), % at 5.6 µM; hit rate 0.91% among 190,000;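 active = activation above the screen-wide mean of compound activation plus 3 SD, cut at about 130% in these data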;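 note: 0% = background luminescence of wells with medium and substrate only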
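Test system: human U3A cells carrying STAT3-luciferase construct; control set: IL-6-only wells as 100% reference; timing: compound pre-incubation 1 h before IL-6, then 6 h stimulation at 37 °C; also added: IL-6 stimulus at 33 ng/mL final; evaluation: % activation versus median of IL-6-stimulated wells; detection: reporter luminescence signal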
PolyA inhibitor: inhibitors of polyadenylation in S. cerevisiae; S. cerevisiae SKY197-pL101 polyadenylation reporter, beta-gal luminescence; efflux-impaired pdr1/pdr3 knockout yeast; score 100 = 6 SD above DMSO; hit rate 0.02% among 300,000; activity score, % at 12 µM;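 active = lowest replicate activity score at least 50, where 100 means six control SD above control mean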;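 note: yeast exposed to compound for 9 h at 30 °C; higher score means more reporter readthrough which indicates perturbed polyadenylation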
AHR activator: activators of human aryl hydrocarbon receptor; AHR-responsive luciferase reporter cells, luminescence; hit rate 2.5% among 320,000; P35869; AID 2796; activation, % at 5 µM; in the data active = activation above about 47%;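 note: 0% = vehicle wells and 100% = reference agonist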
* = called active by the depositor; . = no result given.

SMILES	PERK inhibitor	HSF1 inhib	Hsp70 act	STAT3 act	PolyA inhibitor	AHR activator
COC(=O)c1cccc(NS(=O)(=O)c2cccs2)c1C	2	0	0	100	-3	0
O=c1c2c(-c3cccs3)csc2ncn1-n1cccc1	0	0	0	136*	-15	3
CCn1cc(C(=O)N2CCN(c3ccc(C(C)=O)cc3)CC2)c2cc(OC)c(OC)cc2c1=O	0	0	0	107	6	0
COc1ccc(/C=N/NC(=O)Cc2n[nH]c(=O)[nH]c2=O)cc1	3.0*	0	.	.	-3	1
CCOC(=O)c1c(NC(=O)CSc2c[nH]c3ccccc23)sc2c1CCCC2	0	10	0	135*	1	17
CCOc1ccccc1CNC(=O)c1c([N+](=O)[O-])c(C)nn1C	0	-3	0	91	2	61*
Nc1ccc(O)c2ccccc12	.	-4	.	.	-26	57*
Cc1ccc(NC(=O)c2ccc(Cl)c(S(=O)(=O)NCc3ccco3)c2)c(O)c1	.	.	.	.	.	56*
COc1ccc(S(=O)(=O)NCC2CCC(C(=O)NCCC(C)C)CC2)cc1 (stereo unspecified)	0	-7	0	107	9	2
Cc1oc(C(C)(C)C)cc1C(=O)N1CCN(C(c2ccccc2)c2ccccc2)CC1	-1	2	.	.	-8	-3
Cc1c(C(=O)O)sc2nc(-c3cccs3)cc(C(F)(F)F)c12	.	-2	.	.	-10	13
Cc1ccc2c(c1)sc(=NC(=O)c1cccs1)n2C	0	-31	0	32	-5	56*
CCCOc1ccc(CCCN=C(N)N)cc1Cl	0	-1	.	.	-9	4
COCCn1c(-c2ccc(F)cc2)nc2cccnc21	.	-4	.	.	3	3
CCCOc1ccc(NC(N)=O)cc1OCCC	0	-68*	0	105	6	26
O=C(COC(=O)/C=C/c1ccc(C(F)(F)F)cc1)NC1CCCC1	.	-10	.	.	-6	-1
CC1=C(C(=O)Nc2ccc(C)cc2)C(c2ccc(C)o2)C2=C(CC(C)(C)CC2=O)N1 (stereo unspecified)	-1	-62*	0	90	19	10
CC(=O)Nc1ccc2ccccc2c1	-1	8	0	106	-3	3
CCOC(=O)CN1CC23C=CC(O2)C(C(=O)Nc2ccc(OCC)cc2)C3C1=O (stereo unspecified)	1	2	0	97	-1	-2
COc1cc(NC(=O)c2ccccc2F)c(OC)cc1NC(=O)CN1CCOCC1	1	8	0	84	-7	51*
Cc1c(C(=O)Nc2ccc(Cl)cc2)c2ccccn2c1C(=O)c1ccc(F)cc1	2	7	0	102	-1	3
OC1CN=C2CCCc3c2n(c2ccc(Cl)cc32)C1 (stereo unspecified)	0	-1	0	98	1	5
COc1ccc(Nc2nc(-c3c[nH]c4ccccc34)cs2)cc1	0	0	0	117	1	76*
O=C(NNC(=S)Nc1ccccc1)C1CC1	1	-5	0	94	22	1
Cc1ccccc1/C=C1\C(=O)Nc2ccc(F)cc21	.	0	.	.	-4	9
CCOC(=O)N(Cc1ccccc1)Cc1ccc(C(=O)N[C@@H](Cc2ccccc2)C(=O)O)cc1	.	-6	.	.	-17	0
COc1ccc2c(ccn2S(=O)(=O)c2ccccc2)c1	.	-7	.	.	-4	2
C=CCOc1ccc(/C=C/C(=O)OCC(=O)NC2CCCCCCC2)cc1	.	-5	.	.	14	-1

Screening data deposited in PubChem by several laboratories.
